Laboratory results taken from ChEMBL document CHEMBL1177807, “Structure-based optimization of potent PDK1 inhibitors” (Bioorg Med Chem Lett, 2010).
The source made the active and inactive calls. The calls are words filed in the database; no cut-off is given here.

Legend:
A2780 = assay: Cytotoxicity against human A2780 cells after 72 hrs by Cell titer-glo assay; type: functional
How it was run: (§1)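 A2780 cells were grown in RPMI-1640 and MCF7 cells in MEM, each with heat-inactivated 10% fetal calf serum. Cells were seeded at 2500–5000 cells/well, treated with compound after 24 h, and incubated 72 h at 37 °C under 5% CO₂. Lysed-well ATP content, read by thermostable firefly luciferase, measured viable cells. IC₅₀ came from percent growth versus untreated control.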

[1] = biological target: Cyclin-dependent kinase 2 (Homo sapiens, UniProt P24941); assay: Inhibition of CDK2
MCF7 = assay: Cytotoxicity against human MCF7 cells after 72 hrs by Cell titer-glo assay; type: functional; how it was run: as §1
[2] = biological target: T1, 3-phosphoinositide-dependent protein kinase 1 (Homo sapiens, UniProt O15530); assay: (§2) Inhibition of PDK1
T1 sequence (O15530 whole entry): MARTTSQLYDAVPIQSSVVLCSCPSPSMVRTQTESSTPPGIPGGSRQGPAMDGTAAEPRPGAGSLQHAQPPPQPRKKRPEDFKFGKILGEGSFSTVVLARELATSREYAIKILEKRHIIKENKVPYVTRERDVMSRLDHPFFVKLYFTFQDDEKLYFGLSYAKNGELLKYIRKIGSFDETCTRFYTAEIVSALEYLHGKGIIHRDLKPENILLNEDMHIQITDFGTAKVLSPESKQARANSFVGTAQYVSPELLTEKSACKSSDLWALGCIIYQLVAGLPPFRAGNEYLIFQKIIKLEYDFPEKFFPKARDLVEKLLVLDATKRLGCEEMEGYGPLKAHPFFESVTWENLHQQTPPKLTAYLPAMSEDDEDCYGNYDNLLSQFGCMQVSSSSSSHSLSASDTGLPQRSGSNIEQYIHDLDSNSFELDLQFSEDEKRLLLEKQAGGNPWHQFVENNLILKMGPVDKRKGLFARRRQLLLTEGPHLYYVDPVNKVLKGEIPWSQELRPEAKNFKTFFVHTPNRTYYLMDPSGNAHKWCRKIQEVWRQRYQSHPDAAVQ

[3] = biological target: T2, Aurora kinase A (Homo sapiens) (UniProt O14965); assay: Inhibition of aurora A at 40 nM
T2 sequence (whole entry): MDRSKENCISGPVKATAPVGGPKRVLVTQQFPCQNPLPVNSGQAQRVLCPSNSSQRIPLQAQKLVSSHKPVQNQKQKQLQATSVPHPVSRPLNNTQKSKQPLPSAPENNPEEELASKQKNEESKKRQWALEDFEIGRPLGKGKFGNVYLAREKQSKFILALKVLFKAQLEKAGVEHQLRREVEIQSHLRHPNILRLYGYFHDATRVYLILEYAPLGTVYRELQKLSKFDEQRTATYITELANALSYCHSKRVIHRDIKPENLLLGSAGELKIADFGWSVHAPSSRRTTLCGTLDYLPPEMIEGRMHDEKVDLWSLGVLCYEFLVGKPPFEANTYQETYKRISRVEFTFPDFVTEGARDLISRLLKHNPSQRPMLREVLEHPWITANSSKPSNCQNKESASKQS

[4] = biological target: Aurora kinase B (Homo sapiens) (UniProt Q96GD4); assay: Inhibition of aurora B at 100 nM
Aurora kinase B (Homo sapiens), sequence (Q96GD4 whole entry): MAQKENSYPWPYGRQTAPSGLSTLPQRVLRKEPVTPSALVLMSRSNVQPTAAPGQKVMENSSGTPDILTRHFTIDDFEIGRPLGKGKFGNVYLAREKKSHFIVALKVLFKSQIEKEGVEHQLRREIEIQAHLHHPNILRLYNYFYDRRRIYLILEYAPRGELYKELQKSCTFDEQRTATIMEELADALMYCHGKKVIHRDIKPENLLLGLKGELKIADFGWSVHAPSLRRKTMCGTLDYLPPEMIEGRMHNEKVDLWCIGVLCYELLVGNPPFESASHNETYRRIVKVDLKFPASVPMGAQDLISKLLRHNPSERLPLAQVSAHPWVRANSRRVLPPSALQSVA

[5] = biological target: T3, 3-phosphoinositide-dependent protein kinase 1 (Homo sapiens) (UniProt O15530); assay: as §2
T3 sequence (whole entry): T1 sequence (O15530 whole entry)

Row | SMILES | Activity (A2780) [µM] | IC50 [1] [nM] | Activity (MCF7) [µM] | IC50 [2] [nM] | inhibition [3] | inhibition [4] | IC50 [5] [nM]
1 | NC(=O)c1nn(CC2CCNCC2)c2c1CCc1cnc(Nc3ccccc3)nc1-2 | 0.51 | 12 | 1.36 | – | – | – | –
2 | Cc1cc(CNC(=O)c2nn(CCCN)c3c2CCc2cnc(Nc4cccc(CC(=O)N(C)C)c4)nc2-3)ccn1 [NERVIANO] | 5.9 | 500 | >10 | 85 | Active | Active | –
3 | NC(=O)Cn1nc(C(N)=O)c2c1-c1nc(Nc3ccccc3)ncc1CC2 | 2.71 | 10 | 6 | 2740 | – | – | –
4 | NCCCn1nc(C(N)=O)c2c1-c1nc(Nc3ccccc3)ncc1CC2 | 0.12 | 1 | 0.14 | 36 | – | – | –
5 | Cc1cc(CNC(=O)c2nn(C)c3c2CCc2cnc(Nc4ccc(N5CCN(C)CC5)cc4)nc2-3)ccn1 | 0.17 | 319 | 4.91 | – | – | – | 713
